Source: PubChem (several laboratories)
Wee1 degr inh: Wee1 degradation inhibitors, primary screen, cell-based, HeLa, Wee1K328M-luciferase, luminescence | Wee1-like protein kinase (Homo sapiens), P30291 | HeLa Luc-Wee1K328M stability; 100% = proteasome inhibitor MG132 effect | reporter increase, % at 5 µM | hit rate 1.2% among 220,000 | AID 1321, 2008;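 active = activation above the mean of all tested compounds plus 3 SD, set per screening run, cut at about 8.8% in these data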;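 note: cells exposed to compound for 20 h before luminescence read; 0% = DMSO alone and 100% = MG132 at 30 µM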
PHOSPHO1 inh: PubChem AID 1565. recombinant PHOSPHO1, absorbance phosphatase assay. inhibition, % at 13.3 µM. hit rate 1.1% among 290,000; in the data active = inhibition above about 60%
Runt-SMMHC FRET: inhibitors of RUNX1 Runt–CBFb-SMMHC binding, primary screen, biochemical, FRET, Cerulean-Runt, Venus-CBFb-SMMHC, uHTS. Cerulean-Runt/Venus-CBFb-SMMHC FRET ratio 530/480, 1 h. inhibition, % at 20 µM. hit rate 0.74% among 220,000;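 active = mean inhibition across duplicate retests at 20 µM reaching about 50%, limit read from the data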;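 note: 0% = DMSO wells and 100% = wells with excess untagged CBFb-SMMHC; inhibitors lower the FRET ratio by blocking Runt binding to CBFb-SMMHC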
Target sequence (Q01196 whole entry, looked up): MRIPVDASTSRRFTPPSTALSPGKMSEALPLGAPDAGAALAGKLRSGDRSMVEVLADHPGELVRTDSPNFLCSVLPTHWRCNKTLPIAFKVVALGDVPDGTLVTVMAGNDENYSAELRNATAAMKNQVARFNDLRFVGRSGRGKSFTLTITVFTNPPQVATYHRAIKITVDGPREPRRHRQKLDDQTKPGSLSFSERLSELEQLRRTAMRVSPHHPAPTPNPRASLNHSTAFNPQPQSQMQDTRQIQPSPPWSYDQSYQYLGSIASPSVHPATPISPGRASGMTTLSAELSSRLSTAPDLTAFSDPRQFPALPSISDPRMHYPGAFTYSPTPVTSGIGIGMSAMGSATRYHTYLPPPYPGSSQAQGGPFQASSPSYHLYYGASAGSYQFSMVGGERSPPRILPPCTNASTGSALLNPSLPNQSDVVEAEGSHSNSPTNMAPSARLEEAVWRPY
Target sequence (Q13951 whole entry, looked up): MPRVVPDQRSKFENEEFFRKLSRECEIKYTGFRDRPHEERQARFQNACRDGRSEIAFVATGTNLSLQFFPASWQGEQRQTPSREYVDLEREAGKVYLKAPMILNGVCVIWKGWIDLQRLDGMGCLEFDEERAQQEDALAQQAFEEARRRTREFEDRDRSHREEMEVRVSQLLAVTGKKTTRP
RanGTP-Impb inh: inhibitors of RanGTP-importin-beta interaction, primary screen, biochemical, FRET, CFP-Ran, YFP-importin-beta, homogeneous | Ran GTPase (GTP-bound) - importin-beta complex | cell-free CFP-Ran/YFP-importin-beta FRET ratio | inhibition, % (test concentration not listed) | hit rate 1.1% among 300,000 | AID 2216, 2009;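 active = more than half of the replicate wells show a fall in the fluorescence ratio signal beyond about 16%, limit read from the data, passing the limit was not always enough; inconclusive = exactly half of the replicate wells pass the set limit; inactive = fewer than half of replicates pass the limit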;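 note: 0% = DMSO wells and 100% = Ran loaded with GDP instead of GTP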
HMGR II inh: inhibitors of E. faecalis class II HMGR, primary screen, biochemical, Enterococcus faecalis; purified E. faecalis HMGR, NADPH absorbance 340 nm kinetic; inhibition, % at 10 µM; hit rate 0.41% among 190,000; AID 1066, 2008;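 active = inhibition above a set limit, the median over all tested compounds plus 3 SD, cut at about 9.5% in these data; inconclusive = no clear call, values can overlap the other calls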;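 note: enzyme runs in reverse so mevalonate oxidation gives rising NADPH absorbance; 0% = complete reaction with DMSO and 100% = background rate lacking mevalonate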
Runt-CBFb FRET: inhibitors of RUNX1 Runt–CBFb binding, primary screen, biochemical, FRET, Cerulean-Runt, Venus-CBFb, uHTS; Runt-related transcription factor 1 (Homo sapiens) + Core-binding factor subunit beta …; Cerulean-Runt/Venus-CBFb FRET ratio 530/480, 1 h; inhibition, % at 20 µM; hit rate 0.46% among 220,000; AID 1496, 2009;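 active = inhibition over about 50% at 20 µM in the single-dose screen, limit read from the data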;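 note: 0% = DMSO wells and 100% = excess unlabeled CBFb competitor control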
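Reagent – Venus-CBFb binding partner, 100 nM · Assay system – Cerulean-tagged RUNX1 Runt domain (FRET donor) fusion protein · Input – 100 nM per protein · Incubation – two 1 h room-temperature incubations shielded from light · Measured by – FRET fluorescence · Medium – Tris buffer pH 7.5 with salts and BSA · Benchmarks – unlabeled CBFb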
* marks the source's active call; other numbers are inactive results; ? = inconclusive; . = not tested or not shown. Shown are actives, neighbours in structure and some others; about 3.4% of the full set was active somewhere.

SMILES	Wee1 degr inh	PHOSPHO1 inh	Runt-SMMHC FRET	RanGTP-Impb inh	HMGR II inh	Runt-CBFb FRET
COc1ccc(C(=O)N(Cc2nc(-c3ccc(C)cc3)no2)C2CCCCC2)cc1OC	-1	6	-4	-11	-3	-9
O=C(NC1CCCC1)c1ccc(COc2ccccc2Br)o1	.	48	.	-2	.	.
Cn1c(COc2cccc3ccccc23)nnc1SCC(=O)OC1CCCCC1	9.5*	10	0	2	.	-4
COc1ccc(Cn2c(-c3ccc(OC)cc3)n[nH]c2=S)cc1	.	.	.	-2	.	.
Cc1cc(NC(=O)NCC(F)(F)F)no1	1	0	1	0	.	1
CCCc1ccc2oc(C(=O)N3CCC(COC)C3)c(C)c2c1 (stereo unspecified)	.	19	.	2	.	.
COC(=O)/C(=C(/F)Sc1cc(C)c(O)c(C)c1)C(F)(F)F	0	64*	2	3	0	2
CC(C)C(=O)OC/C(O)=C(\C#N)c1nc2ccccc2[nH]1	6	24	15	15*	0	4
S=C(c1ccc(-c2ccc(Br)cc2)o1)N1CCOCC1	10*	18	4	-1	.	18
COc1ccc2oc(C(=O)N3CCN(S(=O)(=O)c4cccc([N+](=O)[O-])c4)CC3)c(C)c2c1	.	33	.	?	.	.
Cc1ccc(Sc2ncnc3onc(C)c23)c(C)c1	9.1*	18	-1	.	-5	0
Cc1nc(C(N)=O)c(N)n1CCc1ccccc1	.	42	.	2	.	.
COc1ccc(CNC(=O)c2cc3c(=O)n4ccccc4nc3n(Cc3cccnc3)c2=N)cc1	-1	-21	150*	72*	-4	72*
CCOC(=O)c1ccc[n+](CC(=O)c2ccccc2)c1	3	-24	-9	25*	0	-3
Cc1ccc[n+](CC(=O)Nc2ccc([N+](=O)[O-])cc2Cl)c1	-2	29	9	176*	-5	0
O=C(COc1cccc([N+](=O)[O-])c1)N/N=C/c1ccco1	1	45	0	5	9.6*	0
N=c1c2c(-c3ccccc3)c(-c3ccccc3)n(Cc3ccco3)c2ncn1CCCN1CCOCC1	5	25	5	7	11*	-1
Cc1ccc(Cl)cc1Nc1nc(-c2sc(NC(=O)c3ccco3)nc2C)cs1	-2	42	8	2	1	7
Cc1c([N+](=O)[O-])c(C(=O)NC2CCCCC2)nn1C	.	12	.	3	.	.
CCCCC(O)(c1ccc(F)cc1)C(CN1CCOCC1)c1ccc(Cl)cc1 (stereo unspecified)	.	46	.	-2	.	.
CCOc1ccc(NC(=O)CCCOc2cc(=O)n(C)c3ccccc23)cc1	-1	13	-5	-287	0	-1
O=Cc1ccc(-c2ccc(F)cc2)o1	1	-8	-4	?	-3	0
CN1C(=O)CSC1=Nc1ccc(F)cc1	.	-36	.	-1	.	.
O=c1[nH]c2ccccc2nc1/C=C/c1ccc(F)cc1	2	50	50	38*	-10	16
CCOC(=O)C(CC)n1cnc2c(nnn2-c2ccc(OC)cc2)c1=O (stereo unspecified)	-2	14	4	4	27*	-3
SMILES	Wee1 degr inh	PHOSPHO1 inh	Runt-SMMHC FRET	RanGTP-Impb inh	HMGR II inh	Runt-CBFb FRET
Cc1ccc(N(C(=O)c2ccccn2)C(C(=O)NC2CCCCC2)c2ccncc2)cc1 (stereo unspecified)	.	35	.	-3	.	.
Cc1ccc(NC(=O)Cn2cc(C=O)c3ccccc32)cc1C	.	.	.	3	.	.
Cc1ccc(N2C(=O)[C@@H]3[C@H](C2=O)C2c4ccccc4C=CN2[C@@H]3C(=O)c2ccco2)cc1 (stereo partly specified)	-2	74*	-71	.	0	-7
N/C(=N\OS(=O)(=O)c1ccccc1)c1ccccn1	0	79*	0	-3	5	1
COc1cc(CC(=O)Nc2ccccc2N2CCCCC2)cc(OC)c1OC	9.4*	-14	0	-3	3	-4
CCN(Cc1ccncc1)C(=O)CCc1nnc(CCC2CCCCC2)o1	0	23	-6	3	12*	1
CCN1CCN(c2nc3ccccn3c(=O)c2/C=C(\C#N)S(=O)(=O)c2ccccc2)CC1	2	-18	12	77*	.	15
CC(C)(C)/C(O)=C/c1nc2ccccc2[nH]c1=O	-3	3	11	-1	4	2
CCCCOc1ccc(-c2cc(C(F)(F)F)c(C#N)c(SCC(=O)O)n2)cc1	2	2	-89	-7	0	-36
CCN(C(=O)CSc1nnc(Cc2cccc3ccccc23)n1N)C1CCS(=O)(=O)C1 (stereo unspecified)	1	0	-8	3	-5	1
CC(=O)N(\C=C/C=C/C=C1\Sc2ccccc2C1=O)c1ccccc1	-1	-23	-32	11	-4	-4
COc1ccc(C(OC(=O)c2ccco2)C(=O)NC(C)(C)C)cc1 (stereo unspecified)	-2	12	-3	-2	0	0
O=C(OCC(=O)N1CCCCCC1)c1ccc(Cl)c(S(=O)(=O)N2CCCC2)c1	-2	20	-4	-3	-2	1
N=c1c(C(=O)NCc2ccco2)cc2c(=O)n3ccccc3nc2n1Cc1ccc(Cl)cc1	9	-39	-16	126*	2	66*
COc1cc2c(cc1/C=C/C(=O)O)OC(C)C2 (stereo unspecified)	4	37	4	6	0	3
COc1ccc(/C(O)=C2/C(=O)C(=O)N(CCN3CCOCC3)C2c2ccccn2)cc1OC (stereo unspecified)	0	-12	12	29*	-5	1
CCOc1ccccc1Nc1nc(-c2sc(NC(=O)c3ccc([N+](=O)[O-])cc3)nc2C)cs1	4	12	-2	8	-7	4
COc1ccccc1-c1n[nH]c(=S)n1N	1	-7	1	-1	-3	5
CCCCCCC(=O)Nc1nc(C)c(-c2csc(Nc3cc(OC)ccc3OC)n2)s1	8	77*	-2	0	1	2
CCOC(=O)C1(CCC(C)C)CC(CSc2nc3ccccc3[nH]2)OC1=O (stereo unspecified)	5	71*	3	1	1	-1
Cc1cc(C)cc(-c2nnc(SCC(=O)c3ccc4c(c3)OCCO4)o2)c1	-1	-6	-2	-1	-1	-4
